The results in this text go back to ChEMBL document CHEMBL1949525, “Boranophosphate isoster controls P2Y-receptor subtype selectivity and metabolic stability of dinucleoside polyphosphate analogues” (J Med Chem, 2012).

Usually EC50 stands for the concentration giving half of the maximal effect.

Data set [1] in a line: Stability of the compound assessed as human e-NPP1-mediated hydrolysis at pH 8.5 after 20 mins by HPLC analysis. The class given is ADME. The following applies: buffer, pH 8.5, 20 min; for Drug degradation: 20 min. Summed up: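 Human NPP1 preparation preincubated 3 min at 37 °C in 1 mM CaCl2, 200 mM NaCl, 10 mM KCl, 100 mM Tris, pH 8.5. Started with 0.2 mM dinucleotide solution (added volume) and stopped after 20 min in ice-cold perchloric acid. Neutralised with KOH, then NMP formation followed by HPLC. Percent substrate hydrolysed is the mean of two experiments run in triplicate.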

A further data set concerns the target P2Y purinoceptor 1 (Meleagris gallopavo, UniProt P49652). As to the kind of experiment: Agonist activity at turkey P2Y purinoceptor 1 expressed in human 1321N1 cells assessed as increase in intracellular calcium concentration by spectrofluorimetry. In kind it is functional, cell-based.
Data set [2] addresses T1, P2Y purinoceptor 2 (Homo sapiens, UniProt P41231). Kind of data set: Agonist activity at human P2Y purinoceptor 2 expressed in human 1321N1 cells assessed as increase in intracellular calcium concentration by spectrofluorimetry. The class given is functional, cell-based. On the technique in general: Calcium assays in cells follow changes in intracellular calcium, usually with a dye or a luminescent sensor.

Another data set concerns the target P2Y purinoceptor 6 (Rattus norvegicus, UniProt Q63371). Kind of data set: Agonist activity at rat P2Y purinoceptor 6 expressed in human 1321N1 cells assessed as increase in intracellular calcium concentration by spectrofluorimetry. The following applies: read-out: EC50. The class given is functional, cell-based. In short, it runs like this:
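1321N1 astrocytoma cells lacking endogenous P2Y receptors, stably transfected with turkey P2Y1, human P2Y2, human P2Y4 or rat P2Y6, grown in DMEM with 5% FBS, penicillin/streptomycin and 500 µg/mL G-418. Fura-2-loaded cell suspensions were exposed at 37 °C in 10 mM Hepes-buffered saline, pH 7.4, with 1 mM CaCl2 and 1 mM MgCl2. Peak [Ca2+]i rise by dual-excitation spectrofluorometry across concentrations; EC50 from curve fits; three experiments on separate days per subtype.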

Data set [3] deals with P2Y purinoceptor 6 (Rattus norvegicus) (UniProt Q63371). Kind of data set: Antagonist activity at rat P2Y purinoceptor 6 expressed in human 1321N1 cells assessed as inhibition of UDP-induced increase in intracellular calcium concentration by spectrofluorimetry. The class given is functional, cell-based. In short, it runs like this:
(§1)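 Fura-2-loaded 1321N1 transfectants (turkey P2Y1, human P2Y2/P2Y4, rat P2Y6) in Hepes-buffered saline, pH 7.4, at 37 °C. Analogues were tested against equimolar reference agonist: 2-MeS-ADP for P2Y1, UTP for P2Y2/4, UDP for P2Y6. Blockade of the [Ca2+]i rise was followed by dual-excitation spectrofluorometry.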

The target in data set [4] is T2, P2Y purinoceptor 4 (Homo sapiens, UniProt P51582). As to the kind of experiment: Antagonist activity at human P2Y purinoceptor 4 expressed in human 1321N1 cells assessed as inhibition of UTP-induced increase in intracellular calcium concentration by spectrofluorimetry. In kind it is functional, cell-based. In short, it runs like this: as §1
T2 sequence (P51582 whole entry): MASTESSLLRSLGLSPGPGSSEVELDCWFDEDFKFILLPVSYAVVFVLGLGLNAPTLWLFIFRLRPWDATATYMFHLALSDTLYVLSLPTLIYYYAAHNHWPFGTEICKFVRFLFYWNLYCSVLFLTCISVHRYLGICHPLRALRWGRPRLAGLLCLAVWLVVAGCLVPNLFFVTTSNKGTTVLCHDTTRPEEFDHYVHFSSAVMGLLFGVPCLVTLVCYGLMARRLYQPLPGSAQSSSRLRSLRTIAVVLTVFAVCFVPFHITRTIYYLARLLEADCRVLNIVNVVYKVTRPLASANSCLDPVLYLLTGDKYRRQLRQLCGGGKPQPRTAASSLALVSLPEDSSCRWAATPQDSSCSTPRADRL
Data set [5] concerns the target T1, P2Y purinoceptor 2. As to the kind of experiment: Antagonist activity at human P2Y purinoceptor 2 expressed in human 1321N1 cells assessed as inhibition of UTP-induced increase in intracellular calcium concentration by spectrofluorimetry. In kind it is functional, cell-based. Summed up: as §1
Data set [6] addresses P2Y purinoceptor 1 (Meleagris gallopavo) (UniProt P49652). As to the kind of experiment: Antagonist activity at turkey P2Y purinoceptor 1 expressed in human 1321N1 cells assessed as inhibition of 2-Sme-ADP-induced increase in intracellular calcium concentration by spectrofluorimetry. In kind it is functional, cell-based. Summed up:
as §1

The target of data set [7] is T2, P2Y purinoceptor 4. Kind of data set: Agonist activity at human P2Y purinoceptor 4 expressed in human 1321N1 cells assessed as increase in intracellular calcium concentration by spectrofluorimetry. To be noted: read-out: EC50. In kind it is functional, cell-based. In short, it runs like this:
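1321N1 astrocytoma cells (no endogenous P2Y receptors) stably expressing hP2Y4, grown in DMEM with 5% FBS, penicillin/streptomycin and 500 μg/mL G-418. Fura-2-loaded cell suspensions; compounds applied at various concentrations, 37 °C, 10 mM Hepes-buffered saline pH 7.4 with 1 mM CaCl2/MgCl2. Peak [Ca2+]i rise by dual-excitation fluorometry gives EC50; UTP reference agonist; three experiments on separate days.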

Active and inactive are the calls of the source. The rule behind the calls is not given here.

P2Y purinoceptor 1, sequence (P49652 whole entry): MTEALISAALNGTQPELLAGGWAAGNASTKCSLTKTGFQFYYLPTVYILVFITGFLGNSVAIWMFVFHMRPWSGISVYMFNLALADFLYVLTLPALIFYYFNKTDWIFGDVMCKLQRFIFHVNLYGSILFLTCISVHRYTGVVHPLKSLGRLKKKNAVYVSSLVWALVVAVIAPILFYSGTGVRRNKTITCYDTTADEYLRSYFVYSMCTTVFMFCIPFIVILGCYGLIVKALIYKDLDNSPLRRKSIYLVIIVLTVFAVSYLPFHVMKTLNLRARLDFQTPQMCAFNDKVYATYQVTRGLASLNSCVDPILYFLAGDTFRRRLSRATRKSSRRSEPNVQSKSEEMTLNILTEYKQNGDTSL
P2Y purinoceptor 1 (Meleagris gallopavo), sequence (P49652 whole entry): as above
P2Y purinoceptor 6 (Rattus norvegicus), sequence (Q63371 whole entry): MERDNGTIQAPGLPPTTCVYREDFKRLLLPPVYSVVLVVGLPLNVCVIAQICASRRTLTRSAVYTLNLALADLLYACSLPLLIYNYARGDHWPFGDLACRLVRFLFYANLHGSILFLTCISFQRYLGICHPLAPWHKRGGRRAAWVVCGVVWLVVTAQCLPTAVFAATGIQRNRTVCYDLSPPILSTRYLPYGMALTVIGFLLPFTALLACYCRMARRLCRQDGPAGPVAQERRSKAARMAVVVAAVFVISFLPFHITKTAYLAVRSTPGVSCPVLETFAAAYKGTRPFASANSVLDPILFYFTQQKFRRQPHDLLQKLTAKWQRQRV
P2Y purinoceptor 6, sequence (Q63371 whole entry): as above
T1 sequence (P41231 whole entry): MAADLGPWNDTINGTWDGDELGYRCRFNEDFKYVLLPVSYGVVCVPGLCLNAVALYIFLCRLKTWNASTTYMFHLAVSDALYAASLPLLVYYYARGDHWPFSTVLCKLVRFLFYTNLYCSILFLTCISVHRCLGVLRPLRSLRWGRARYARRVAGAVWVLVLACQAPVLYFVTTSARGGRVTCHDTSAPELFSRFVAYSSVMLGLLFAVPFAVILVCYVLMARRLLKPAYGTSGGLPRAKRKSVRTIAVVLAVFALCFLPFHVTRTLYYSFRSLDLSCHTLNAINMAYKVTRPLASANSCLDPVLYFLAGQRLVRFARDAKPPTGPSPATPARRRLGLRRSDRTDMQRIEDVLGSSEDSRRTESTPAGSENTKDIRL

For `Nc1ncnc2c1ncn2[C@@H]1O[C@H](COP(=O)(O)OP(=O)(O)OP(=O)(O)OP(=O)(O)OP(=O)(O)OC[C@H]2O[C@@H](n3cnc4c(N)ncnc43)[C@H](O)[C@@H]2O)[C@@H](O)[C@H]1O`, the Stability entry in data set [1] is recorded as “Unstable”.

Regarding `BP(=O)(OP(=O)(O)OC[C@H]1O[C@@H](n2cnc3c(N)ncnc32)[C@H](O)[C@@H]1O)OP(=O)(O)OP(=O)(O)OC[C@H]1O[C@@H](n2cnc3c(N)ncnc32)[C@H](O)[C@@H]1O.CCCCN(CCCC)CCCC.CCCCN(CCCC)CCCC.CCCCN(CCCC)CCCC.CCCCN(CCCC)CCCC` (stereo in doubt; 6B), the concentration giving a half-maximal response (EC50) at P2Y purinoceptor 1 (read-out: EC50) turned out to be 4.3 µM. Further, the Drug degradation in [1] was 2.1%.

Turning to `BP(=O)(OP(=O)(O)OC[C@H]1O[C@@H](n2ccc(=O)[nH]c2=O)[C@H](O)[C@@H]1O)OP(=O)(O)OP(=O)(O)OC[C@H]1O[C@@H](n2ccc(=O)[nH]c2=O)[C@H](O)[C@@H]1O.CCCCN(CCCC)CCCC.CCCCN(CCCC)CCCC.CCCCN(CCCC)CCCC.CCCCN(CCCC)CCCC` (stereo in doubt; 7B), the EC50 result at P2Y purinoceptor 2 [2] (1321-n1) was “Not Active”; at P2Y purinoceptor 6, 0.98 µM. In addition, in data set [1], the Drug degradation came to 3.5%.

`BP(=O)(OP(=O)(O)OC[C@H]1O[C@@H](n2cnc3c(N)ncnc32)[C@H](O)[C@@H]1O)OP(=O)(O)OP(=O)(O)OC[C@H]1O[C@@H](n2ccc(=O)[nH]c2=O)[C@H](O)[C@@H]1O.CCCCN(CCCC)CCCC.CCCCN(CCCC)CCCC.CCCCN(CCCC)CCCC.CCCCN(CCCC)CCCC` (stereo in doubt; 8B) [listing 1 of 2 here]: the EC50 amounted to 6.9 µM on P2Y purinoceptor 1 (read-out: EC50), 64.2 µM on P2Y purinoceptor 2 [2] (read-out: EC50) and 1.92 µM on P2Y purinoceptor 6. The Drug degradation in data set [1] worked out at 2.1%.

`BP(=O)(OP(=O)(O)OC[C@H]1O[C@@H](n2cnc3c(N)ncnc32)[C@H](O)[C@@H]1O)OP(=O)(O)OP(=O)(O)OC[C@H]1O[C@@H](n2ccc(=O)[nH]c2=O)[C@H](O)[C@@H]1O.CCCCN(CCCC)CCCC.CCCCN(CCCC)CCCC.CCCCN(CCCC)CCCC.CCCCN(CCCC)CCCC` (stereo in doubt; 8B) [listing 2 of 2 here]: the result (in data set [3]; at P2Y purinoceptor 4 [4]; on P2Y purinoceptor 2 [5]; in [6]) was inactive.

As to `BP(=O)(OP(=O)(O)OC[C@H]1O[C@@H](n2ccc(=O)[nH]c2=O)[C@H](O)[C@@H]1O)OP(=O)(O)OP(=O)(O)OC[C@H]1O[C@@H](n2cnc3c(N)ncnc32)[C@H](O)[C@@H]1O.CCCCN(CCCC)CCCC.CCCCN(CCCC)CCCC.CCCCN(CCCC)CCCC.CCCCN(CCCC)CCCC` (stereo in doubt; 9B) [listing 1 of 2 here], the values for the EC50 at P2Y purinoceptor 1 (read-out: EC50), on P2Y purinoceptor 2 [2] (1321-n1) and at P2Y purinoceptor 6 were 0.81 µM, “Not Active” and 11.7 µM, respectively. The Drug degradation in data set [1] was found to be 3.3%.

For the compound `BP(=O)(OP(=O)(O)OC[C@H]1O[C@@H](n2ccc(=O)[nH]c2=O)[C@H](O)[C@@H]1O)OP(=O)(O)OP(=O)(O)OC[C@H]1O[C@@H](n2cnc3c(N)ncnc32)[C@H](O)[C@@H]1O.CCCCN(CCCC)CCCC.CCCCN(CCCC)CCCC.CCCCN(CCCC)CCCC.CCCCN(CCCC)CCCC` (stereo in doubt; 9B) [listing 2 of 2 here], the outcome (in [3]; on P2Y purinoceptor 4 [4]; on P2Y purinoceptor 2 [5]; in data set [6]) was inactive.

As to `BP(=O)(OC[C@H]1O[C@@H](n2cnc3c(N)ncnc32)[C@H](O)[C@@H]1O)OP(=O)(O)OP(=O)(O)OC[C@H]1O[C@@H](n2cnc3c(N)ncnc32)[C@H](O)[C@@H]1O.CCCCN(CCCC)CCCC.CCCCN(CCCC)CCCC.CCCCN(CCCC)CCCC` (stereo in doubt; 10A), the outcome (in [3]; on P2Y purinoceptor 4 [4]; on P2Y purinoceptor 2 [5]; in data set [6]) was inactive.

With `BP(=O)(OC[C@H]1O[C@@H](n2cnc3c(N)ncnc32)[C@H](O)[C@@H]1O)OP(=O)(O)OP(=O)(O)OC[C@H]1O[C@@H](n2cnc3c(N)ncnc32)[C@H](O)[C@@H]1O.CCCCN(CCCC)CCCC.CCCCN(CCCC)CCCC.CCCCN(CCCC)CCCC` (stereo in doubt; 10B) [listing 1 of 2 here], on P2Y purinoceptor 1 (read-out: EC50), the EC50 turned out to be 0.8 µM. Further, in [1], the Drug degradation turned out to be 4.4%.

As to `BP(=O)(OC[C@H]1O[C@@H](n2cnc3c(N)ncnc32)[C@H](O)[C@@H]1O)OP(=O)(O)OP(=O)(O)OC[C@H]1O[C@@H](n2cnc3c(N)ncnc32)[C@H](O)[C@@H]1O.CCCCN(CCCC)CCCC.CCCCN(CCCC)CCCC.CCCCN(CCCC)CCCC` (stereo in doubt; 10B) [listing 2 of 2 here], the outcome (in data set [3]; on P2Y purinoceptor 4 [4]; on P2Y purinoceptor 2 [5]; in data set [6]) was inactive.

For `BP(=O)(OC[C@H]1O[C@@H](n2ccc(=O)[nH]c2=O)[C@H](O)[C@@H]1O)OP(=O)(O)OP(=O)(O)OC[C@H]1O[C@@H](n2ccc(=O)[nH]c2=O)[C@H](O)[C@@H]1O.CCCCN(CCCC)CCCC.CCCCN(CCCC)CCCC.CCCCN(CCCC)CCCC` (stereo in doubt; 11A), the result (in [3]; at P2Y purinoceptor 4 [4]; on P2Y purinoceptor 2 [5]; in data set [6]) was inactive.

`BP(=O)(OC[C@H]1O[C@@H](n2ccc(=O)[nH]c2=O)[C@H](O)[C@@H]1O)OP(=O)(O)OP(=O)(O)OC[C@H]1O[C@@H](n2ccc(=O)[nH]c2=O)[C@H](O)[C@@H]1O.CCCCN(CCCC)CCCC.CCCCN(CCCC)CCCC.CCCCN(CCCC)CCCC` (stereo in doubt; 11B): the EC50 at P2Y purinoceptor 6 was determined as 0.3 µM. Further, in data set [1], the Drug degradation came to 6%.

As to `BP(=O)(OC[C@H]1O[C@@H](n2cnc3c(N)ncnc32)[C@H](O)[C@@H]1O)OP(=O)(O)OP(=O)(O)OP(=O)(O)OC[C@H]1O[C@@H](n2cnc3c(N)ncnc32)[C@H](O)[C@@H]1O.CCCCN(CCCC)CCCC.CCCCN(CCCC)CCCC.CCCCN(CCCC)CCCC.CCCCN(CCCC)CCCC` (stereo in doubt; 12A), the result (in data set [3]; on P2Y purinoceptor 4 [4]; on P2Y purinoceptor 2 [5]; in data set [6]) was inactive.

As for `BP(=O)(OC[C@H]1O[C@@H](n2cnc3c(N)ncnc32)[C@H](O)[C@@H]1O)OP(=O)(O)OP(=O)(O)OP(=O)(O)OC[C@H]1O[C@@H](n2cnc3c(N)ncnc32)[C@H](O)[C@@H]1O.CCCCN(CCCC)CCCC.CCCCN(CCCC)CCCC.CCCCN(CCCC)CCCC.CCCCN(CCCC)CCCC` (stereo in doubt; 12B) [listing 1 of 2 here], the concentration for a half-maximal effect (EC50) was found to be 6.9 µM on P2Y purinoceptor 1 (read-out: EC50) and 64.2 µM at P2Y purinoceptor 2 [2] (read-out: EC50). Further, the Drug degradation in data set [1] came to 17%.

Regarding `BP(=O)(OC[C@H]1O[C@@H](n2cnc3c(N)ncnc32)[C@H](O)[C@@H]1O)OP(=O)(O)OP(=O)(O)OP(=O)(O)OC[C@H]1O[C@@H](n2cnc3c(N)ncnc32)[C@H](O)[C@@H]1O.CCCCN(CCCC)CCCC.CCCCN(CCCC)CCCC.CCCCN(CCCC)CCCC.CCCCN(CCCC)CCCC` (stereo in doubt; 12B) [listing 2 of 2 here], the result (in data set [3]; on P2Y purinoceptor 4 [4]; at P2Y purinoceptor 2 [5]; in [6]) was inactive.

`BP(=O)(OC[C@H]1O[C@@H](n2ccc(=O)[nH]c2=O)[C@H](O)[C@@H]1O)OP(=O)(O)OP(=O)(O)OP(=O)(O)OC[C@H]1O[C@@H](n2ccc(=O)[nH]c2=O)[C@H](O)[C@@H]1O.CCCCN(CCCC)CCCC.CCCCN(CCCC)CCCC.CCCCN(CCCC)CCCC.CCCCN(CCCC)CCCC` (stereo in doubt; 13A): the EC50 was 9.4 µM at P2Y purinoceptor 4 [7], “Not Active” at P2Y purinoceptor 1 (1321-n1) and 36.1 µM on P2Y purinoceptor 6. Further, the Drug degradation in data set [1] was 3.5%.

In the case of `BP(=O)(OC[C@H]1O[C@@H](n2ccc(=O)[nH]c2=O)[C@H](O)[C@@H]1O)OP(=O)(O)OP(=O)(O)OP(=O)(O)OC[C@H]1O[C@@H](n2ccc(=O)[nH]c2=O)[C@H](O)[C@@H]1O.CCCCN(CCCC)CCCC.CCCCN(CCCC)CCCC.CCCCN(CCCC)CCCC.CCCCN(CCCC)CCCC` (stereo in doubt; 13B), the EC50 on P2Y purinoceptor 4 [7] came to 16.8 µM; on P2Y purinoceptor 2 [2] (read-out: EC50) it was 24.6 µM; at P2Y purinoceptor 6, 3.9 µM. The Drug degradation in data set [1] came to 11.3%.
